Source: ChEMBL document CHEMBL4513216, “Probing the Open Global Health Chemical Diversity Library for Multistage-Active Starting Points for Next-Generation Antimalarials” (ACS Infect Dis, 2020)

Assay: Toxicity liver stage against HepG2, at 10uM
Assay type: cell-based
Parameters: test concentration 10 uM, cell line HepG2-A16-CD81EGFP
Conditions: human, HepG2-A16-CD81EGFP cells; read-out: INHIBITION
Summary of the method: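 Uninfected HepG2-A16-CD81EGFP cells, 3 × 10^3 per well, 1536-well, plated on prespotted compound at 10 μM final, parasite-free screening media added to match infected plates; puromycin 10 μM positive, DMSO 0.5% negative; run in parallel with 48 h PbLuc assay at 37 °C, 5% CO2; viability by CellTiter-Glo luminescence, normalized to controls.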

Row | Compound | cytotoxicity at 10 µM [%]
1 | CN(Cc1ccccc1O)CC1CCCN(CCc2ccc(Cl)cc2)C1 (stereo unspecified) | -10.1
2 | Cc1nn(C2CCS(=O)(=O)C2)c(O)c1CCc1ccccc1 (stereo unspecified) | -50.2
3 | CNC(=O)Cn1c(CO)cnc1SCc1ccccc1Cl | 2.6
4 | Cn1cc(C(=O)N2CC[C@@H]3[C@@H]2CCN3c2ccccn2)cn1 | -0.0807
5 | CCOC(=O)c1ccc(NC(=O)Cn2cc(I)cn2)cc1 | 2.96
6 | CCn1nc(C)c2nc(C(C)C)nc(N3CCCCC3)c21 | -7.67
7 | Cc1nc(CCC(N)=O)cc(C2CCCCN2S(C)(=O)=O)n1 (stereo unspecified) | -13
8 | CN(C)C(=O)C1(CCCc2ccccn2)CCN1Cc1nccn1C (stereo unspecified) | 8.08
9 | CC(Cn1cccn1)NCC(=O)NC1CCOCC1 (stereo unspecified) | 2.51
10 | CC(C)N(C)CC(=O)N1CCCC(n2ccnc2)C1 (stereo unspecified) | 5.56
11 | COc1ccc(NCc2ccccc2N2CCN(C(C)=O)CC2)cn1 | 1.85
12 | CCN(CC)C(=O)CN1CCCC1C(=O)N(C)C (stereo unspecified) | 12.5
13 | CCN(Cc1ccccc1C)S(C)(=O)=O | 9.23
14 | CCCc1noc(CCCC(=O)N2CCCC(n3ccnc3C)C2)n1 (stereo unspecified) | -2.5
15 | Cc1ccc(C(=O)NS(C)(=O)=O)cc1-n1cccc1 | -3.47
16 | Cc1cc(C)cc(C(=O)Nc2ccc(CC3CC(=O)NC3=O)cc2)c1 (stereo unspecified) | -3
17 | CC(C)NC(=O)CN(C)C1CCN(c2ccc(Cl)cn2)CC1 | 3.5
18 | NC(=O)C1CCN(C(=O)c2ccccc2OCc2ccccc2Cl)CC1 | -9.4
19 | COCCN(CCC#N)Cn1cc(Cl)cn1 | 4.68
20 | Cc1cnc(CN(C)Cc2cccc(OC(F)(F)F)c2)cn1 | 2.4
21 | Cc1ccc(C)n1-c1c(C(=O)NCC(C)Cn2cccn2)cnn1C (stereo unspecified) | 13.8
22 | Cc1ccc(NC(=O)CN2CCCNC2=O)c(SC(F)(F)F)c1 | -1.96
23 | CS(=O)(=O)CCC(=O)NC1(c2cccc(Br)c2)CC1 | -11.1

Row | Compound | cytotoxicity at 10 µM [%]
24 | COc1ccc(CN(C)C(=O)CCc2c(C)nc(C)[nH]c2=O)cc1OC | -11.2
25 | CCC(CC)CN1CCC2(CCC(=O)N2OCc2ccccc2F)CC1 | 6.69
26 | CCN(C)C(=O)c1ccc(N(C)Cc2cc(-c3ccncc3)no2)nc1 | -2.04
27 | CCn1c(CN(C)C)nnc1C1CCN(Cc2ccc(Cl)cc2)CC1 | 1.77
28 | Cc1ccc(N2CC[C@@]3(O)CCN(S(C)(=O)=O)C[C@H]3C2)nn1 | 7.99
29 | CN(C)c1ccc(CC(=O)N2CCOCC(O)C2)cc1 (stereo unspecified) | 13.3
30 | COCCCC1(CO)CCCN(CCc2ccccn2)C1 (stereo unspecified) | 7.42
31 | CC(c1ccco1)n1cc(-c2cc(CN3CCCC3)cs2)nn1 (stereo unspecified) | -23.6
32 | CSCC(=O)N1C[C@@H](C)[C@](O)(C(C)C)C1 | 9.24
33 | CCOCc1nc2c(c(NCc3cc(C)on3)n1)CCN(C(C)=O)CC2 | 2.24
34 | CC(=O)NCCNc1nc(C2CCCC2)nc2c1cnn2C | 7.39
35 | CNc1nc(CN2C[C@@H](NC(C)=O)[C@H](c3ccc(C)o3)C2)cs1 | -42.4
36 | NC(=O)c1cc(-n2cc(-c3cccc(C(=O)O)c3)cn2)cs1 | -0.387
37 | COc1cccc(OC)c1CN1CCC2(CC(Nc3ccncn3)C2)C1 (stereo unspecified) | 3.71
38 | CN(C)c1cc(C(=O)N2CCCCCC2)ccn1 | -8.83
39 | Cc1nc(C)n(C2CCCN(C(=O)COCc3ccccc3)C2)n1 (stereo unspecified) | -11
40 | CCn1ccnc1CN1CCN(CC(=O)NC(C)(C#N)C2CC2)CC1 (stereo unspecified) | -8.24
41 | CCN(CC)CCCNc1nc(C)nc2c1CCN(C)C2 | 3.19
42 | Cn1cc(CN2CCc3ncnc(N4CCOCC4)c3CC2)cn1 | -3.46
43 | O=C(C1CCC1)N1C[C@@H](c2ccsc2)[C@@H]2CN(C3CCCC3)CC[C@@H]21 | -1.51
44 | COCCN1CCCc2sc(C(=O)N3CCCN(C)CC3)nc21 | 0.534
45 | CC(C)n1cc(-n2cc3nc(N4CCOCC4)[nH]cc-3c2=O)cn1 | 4.48
46 | Cc1cccc(S(=O)(=O)N2C[C@@H]3C[C@H](C(=O)NC4CCC4)[C@H](C2)O3)c1 | -1.74
